{"data": "Assay results pooled from the literature", "target": "Myosin light chain kinase 2, skeletal/cardiac muscle (MYLK2, Homo sapiens, UniProt Q9H1R3)", "note": "Compare with care: the assays were run in different laboratories."}
{"Compound": "CCCOc1ccc(OC)c(F)c1C(=O)c1ccc(C(=O)N[C@@H]2CNC[C@H]2NC(=O)c2ccc3[nH]ncc3c2)cc1", "test": "enzyme activity, inhibitor", "setting": "10 µM", "measurement": "remaining activity", "value": "76%"}
{"Compound": "Cc1ccc(NC(=O)c2ccc(CN3CCN(C)CC3)cc2)cc1Nc1nc(-c2cccnc2)cs1", "test": "cell-free assay", "setting": "0.5 µM", "measurement": "remaining signal", "value": "98.7%"}
{"Compound": "CN(C)C(=O)Cn1cc(-c2nc([C@@](C)(c3ccc(-c4cnc(N)nc4)cc3)C3CC3)no2)cn1", "test": "cell-free assay, competition with immobilised ligand", "setting": "1 µM", "measurement": "remaining binding", "value": "100%"}
{"Compound": "O=C(Nc1cnn(-c2csc(C(=O)NC3COC3)c2)c1)Nc1ccccc1Cl", "test": "enzyme activity, inhibitor", "setting": "5 µM", "measurement": "remaining activity", "value": "89.9%"}
{"Compound": "CNC(=O)c1cc(Oc2ccc(NC(=O)Nc3ccc(Cl)c(C(F)(F)F)c3)cc2)ccn1", "test": "enzyme activity, inhibitor", "setting": "10 µM", "measurement": "inhibition", "value": "16%"}
{"Compound": "CCS(=O)(=O)c1cc2cc(C[C@](O)(CC(C)(C)c3ccc(F)cc3C(N)=O)C(F)(F)F)[nH]c2cn1", "test": "cell-free assay, competition with immobilised ligand", "setting": "1 µM", "measurement": "remaining binding", "value": "98%"}
{"Compound": "CC(C)(C)c1nc(-c2cccc(NS(=O)(=O)c3c(F)cccc3F)c2F)c(-c2ccnc(N)n2)s1", "test": "enzyme activity, inhibitor, radiometric", "setting": "1 µM", "measurement": "remaining activity", "value": "112%"}
{"Compound": "NS(=O)(=O)c1cc(NC(=O)C2(c3ccccc3Cl)CC2)ccc1Oc1cccc(Cl)c1", "test": "cell-free assay, competition with immobilised ligand", "setting": "1 µM", "measurement": "remaining binding", "value": "73%"}
{"Compound": "C=CC(=O)Nc1cc(Nc2nccc(Nc3cc(Cl)c(F)cc3C(C)(C)O)n2)c(OC)cc1N1CC[C@@H](N(C)C)C1", "test": "enzyme activity, inhibitor", "setting": "1 µM", "measurement": "inhibition", "value": "-9%"}
{"Compound": "Clc1ccc(Nc2nnc(Cc3ccncc3)c3ccccc23)cc1", "test": "cell-free assay", "setting": "0.5 µM", "measurement": "remaining signal", "value": "103%"}
{"Compound": "Cn1nc(C(F)(F)F)cc1-c1cnc(N2CCc3cc(S(=O)(=O)Nc4c(F)cc(Cl)cc4F)cc(N4CCCC4=O)c32)nc1", "test": "cell-free assay, competition with immobilised ligand", "setting": "1 µM", "measurement": "remaining binding", "value": "100%"}
{"Compound": "CCN(CC)CCNC(=O)c1c(C)[nH]c(/C=C2\\C(=O)Nc3ccc(F)cc32)c1C", "test": "enzyme activity, inhibitor", "setting": "0.3 µM", "measurement": "inhibition", "value": "37%"}
{"Compound": "Cc1cnc(NC2CCOCC2)nc1-n1cnc(C(=O)NC(CN)c2cc(F)cc(Cl)c2)c1 (stereo not shown)", "test": "enzyme activity, inhibitor, radiometric", "setting": "1 µM", "measurement": "remaining activity", "value": "95%"}
{"Compound": "O=C1Nc2ccc(Cl)cc2C1=Cc1cc(Cl)c(O)c(Cl)c1", "test": "cell-free assay", "setting": "0.5 µM", "measurement": "remaining signal", "value": "71.5%"}
{"Compound": "Cc1nc(Cc2cccc(C(F)(F)F)c2)sc1-c1ccc(C(N)=O)nc1", "test": "cell-free assay, competition with immobilised ligand", "setting": "1 µM", "measurement": "remaining binding", "value": "77%"}
{"Compound": "CC/C(=N\\NC(=O)NCc1cccc(O)c1)c1ccc(O)c(C)c1O", "test": "enzyme activity, inhibitor", "setting": "0.1 µM", "measurement": "inhibition", "value": "6%"}
{"Compound": "CS(=O)(=O)NCC[C@H](NC(=O)c1cncc2c1cnn2-c1ccc(F)cc1)c1ccnc(S(C)(=O)=O)c1", "test": "cell-free assay, competition with immobilised ligand", "setting": "1 µM", "measurement": "remaining binding", "value": "93%"}
{"Compound": "CC(C)(O)[C@H]1CC[C@H](Nc2ccc3ncc(-c4cccc(C(F)(F)F)c4)n3n2)CC1", "test": "enzyme activity, inhibitor", "setting": "1 µM", "measurement": "remaining activity", "value": "96.7%"}
{"Compound": "COc1cc2ncnc(Nc3ccc(Oc4ccccc4)c(C)c3C)c2cc1OC", "test": "enzyme activity, inhibitor", "setting": "1 µM", "measurement": "inhibition", "value": "-5%"}
